Data as given in ChEMBL document CHEMBL3526127, “Absorption, elimination, and metabolism of CS-1036, a novel α-amylase inhibitor in rats and monkeys, and the relationship between gastrointestinal distribution and suppression of glucose absorption” (Drug Metab Dispos, 2013).

Key:
Rattus norvegicus [1] = assay: Drug level in F344 rat treated with 0.3 mg/kg, po CS-1036 administered as single dose assessed as ratio of molar based AUClast by LC-MS/MS method relative to CS-1036; format: ADME, organism-based; parameters: dose 0.3 mg/kg, route oral; details: in vivo
Rattus norvegicus [2] = assay: Drug level in F344 rat treated with 1 mg/kg, po CS-1036 administered as single dose assessed as ratio of molar based AUClast by LC-MS/MS method relative to CS-1036; format: ADME, organism-based; parameters: dose 1 mg/kg, route oral; details: in vivo
Rattus norvegicus [3] = assay: Drug level in F344 rat treated with 3 mg/kg, po CS-1036 administered as single dose assessed as ratio of molar based AUClast by LC-MS/MS method relative to CS-1036; format: ADME, organism-based; parameters: dose 3 mg/kg, route oral; details: in vivo
Rattus norvegicus [4] = assay: Drug level in F344 rat treated with 10 mg/kg, po CS-1036 administered as single dose assessed as ratio of molar based AUClast by LC-MS/MS method relative to CS-1036; format: ADME, organism-based; parameters: dose 10 mg/kg, route oral; details: in vivo
Cynomolgus monkey [5] = assay: Drug level in cynomolgus monkey treated with 1 mg/kg, po CS-1036 administered as single dose assessed as ratio of molar based AUClast by LC-MS/MS method relative to CS-1036; format: ADME, organism-based, Macaca fascicularis; parameters: dose 1 mg/kg, route oral; details: in vivo
Cynomolgus monkey [6] = assay: Drug level in cynomolgus monkey treated with 3 mg/kg, po CS-1036 administered as single dose assessed as ratio of molar based AUClast by LC-MS/MS method relative to CS-1036; format: ADME, organism-based, Macaca fascicularis; parameters: dose 3 mg/kg, route oral; details: in vivo
Cynomolgus monkey [7] = assay: Drug level in cynomolgus monkey treated with 10 mg/kg, po CS-1036 administered as single dose assessed as ratio of molar based AUClast by LC-MS/MS method relative to CS-1036; format: ADME, organism-based, Macaca fascicularis; parameters: dose 10 mg/kg, route oral; details: in vivo
[8] = Drug excretion in urine of F344 rat treated with [14C]CS-1036 at 1 mg/kg, po administered as single dose after 24 hrs by scintillation counting method; format: ADME, organism-based; parameters: dose 1 mg/kg, route oral; details: in vivo
Stomach = assay: Drug distribution in stomach of F344 rat treated with [14C]CS-1036 at 1 mg/kg, po administered as single dose after 2 to 8 hrs by scintillation counting method; format: ADME, organism-based; parameters: dose 1 mg/kg, route oral; details: in vivo
Intestine = assay: Drug distribution in intestine of F344 rat treated with [14C]CS-1036 at 1 mg/kg, po administered as single dose after 2 to 8 hrs by scintillation counting method; format: ADME, organism-based; parameters: dose 1 mg/kg, route oral; details: in vivo
[9] = Drug distribution in cecum of F344 rat treated with [14C]CS-1036 at 1 mg/kg, po administered as single dose by scintillation counting method; format: ADME, organism-based, Caecum; parameters: dose 1 mg/kg, route oral; details: in vivo, TDE = time-dependent effect
Outline: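 [14C]-labelled drug (1 mg/kg, 42.4 µCi/kg) was given orally to fasted F344 rats (148–168 g, n = 3). Contents of stomach, duodenum+jejunum, ileum and cecum were washed out with water at 0.5–8 h, homogenized, solubilized and counted by liquid scintillation. Results are % of dose, mean ± S.D.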

[10] = Drug distribution in cecum of F344 rat treated with [14C]CS-1036 at 1 mg/kg, po administered as single dose after 8 hrs by scintillation counting method; format: ADME, organism-based, Caecum; parameters: dose 1 mg/kg, route oral; details: in vivo
Mus musculus = species on record: Mus musculus; assay: Inhibition of glycogen phosphorylase in ob/ob mouse; format: functional, organism-based
[11] = Oral bioavailability in rat at 10 mg/kg; format: ADME, organism-based; details: in vivo
[12] = Cmax in rat at 10 mg/kg, po; format: ADME, organism-based; parameters: dose 10 mg/kg, route oral; details: in vivo
[13] = Drug level in urine of F344 rat treated with [14C]CS-1036 by LC-MS/MS method; format: ADME, tissue-based; details: in vivo
[14] = Drug level in feces of F344 rat treated with [14C]CS-1036 by LC-MS/MS method; format: ADME, tissue-based; details: in vivo
[15] = Drug level in anaerobic culture broth of F344 rat cecal content treated with [14C]CS-1036 at 63.5 uCi/ml after 24 hrs at 35 degC by LC-MS/MS method; format: ADME; details: in vitro
[16] = Drug level in anaerobic culture broth of human feces derived anaerobic culture broth treated with [14C]CS-1036 at 63.5 uCi/ml after 24 hrs at 35 degC by LC-MS/MS method; format: ADME, tissue-based
[17] = Drug level in urine of po dosed F344 rat treated with [14C]CS-1036 by LC-MS/MS method; format: ADME, organism-based; details: in vivo
Rattus norvegicus [18] = assay: Drug level in F344 rat treated with 3 mg/kg, iv CS-1036 administered as single dose assessed as ratio of molar based AUClast by LC-MS/MS method relative to CS-1036; format: ADME, organism-based; parameters: dose 3 mg/kg, route intravenous; details: in vivo
Rattus norvegicus [19] = assay: Drug level in F344 rat treated with 10 mg/kg, iv CS-1036 administered as single dose assessed as ratio of molar based AUClast by LC-MS/MS method relative to CS-1036; format: ADME, organism-based; parameters: dose 10 mg/kg, route intravenous; details: in vivo
[20] = Drug level in urine of po dosed monkey treated with [14C]CS-1036 by LC-MS/MS method; details: cynomolgus monkey, in vivo
[21] = Drug excretion in urine of cynomolgus monkey treated with [14C]CS-1036 at 3 mg/kg, po administered as single dose after 48 hrs by scintillation counting method; details: in vivo
[22] = Drug excretion in feces of cynomolgus monkey treated with [14C]CS-1036 at 3 mg/kg, po administered as single dose after 48 hrs by scintillation counting method; details: in vivo
[23] = Drug level in anaerobic culture broth of monkey feces derived anaerobic culture broth treated with [14C]CS-1036 at 63.5 uCi/ml after 24 hrs at 35 degC by LC-MS/MS method; details: cynomolgus monkey, in vivo
[24] = Drug metabolism in anaerobic culture broth of F344 rat cecal content assessed as N-acetyl [14C]CS-1036 formation at 63.5 uCi/ml after 24 hrs at 35 degC by LC-MS/MS method; format: ADME
[25] = Drug distribution in cecum of F344 rat treated with [14C]CS-1036 at 1 mg/kg, po administered as single dose after 6 to 8 hrs by scintillation counting method; format: ADME, organism-based, Caecum; parameters: dose 1 mg/kg, route oral; details: in vivo

## OC[C@H]1NC[C@@H](O)[C@@H]1O
Rattus norvegicus [1]
  Drug uptake: 22.1%
Rattus norvegicus [2]
  Drug uptake: 73.4%
Rattus norvegicus [3]
  Drug uptake: 49.9%
Rattus norvegicus [4]
  Drug uptake: 32.2%
Cynomolgus monkey [5]
  Drug uptake: 60.8%
Cynomolgus monkey [6]
  Drug uptake: 83.5%
Cynomolgus monkey [7]
  Drug uptake: 62.5%
[8]
  Drug excretion: 5.3%
Stomach
  Drug uptake: < 1%
Intestine
  Drug uptake: < 1%
[9]
  Drug uptake: tde
[10]
  Drug uptake: 7.1%
Mus musculus
  Ki: 392 nM
[11]
  bioavailability: 89%
[12]
  Cmax: < 300 nM
[13]
  Drug metabolism: metabolite_detected
[14]
  Drug metabolism: metabolite_detected
[15]
  Drug metabolism: metabolite_detected
[16]
  Drug metabolism: metabolite_detected
[17]
  Drug metabolism: metabolite_detected
Rattus norvegicus [18]
  Drug uptake: 0.00672%
Rattus norvegicus [19]
  Drug uptake: 0.0172%
[20]
  Drug metabolism: metabolite_detected
[21]
  Drug excretion: 2.2%
[22]
  Drug excretion: 9.7%
[23]
  Drug metabolism: metabolite_detected

## CC(=O)N1C[C@@H](O)[C@H](O[C@H]2O[C@H](CO)[C@@H](O[C@@H]3O[C@H](C)[C@@H](O)[C@H](O)[C@H]3O)[C@H](O)[C@H]2O)[C@H]1CO
[15]
  Drug metabolism: metabolite_detected
[24]
  Drug metabolism: metabolite_detected

## CC(=O)N1C[C@@H](O)[C@H](O)[C@H]1CO
Stomach
  Drug metabolism: metabolite_not_detected
Intestine
  Drug metabolism: metabolite_not_detected
[25]
  Drug uptake: 1.7%
[14]
  Drug metabolism: metabolite_detected
[15]
  Drug metabolism: metabolite_detected
[16]
  Drug metabolism: metabolite_detected
[22]
  Drug excretion: 17.8%
[23]
  Drug metabolism: metabolite_detected
